ChEMBL document CHEMBL3286182, “4-aminoquinolone piperidine amides: noncovalent inhibitors of DprE1 with long residence time and potent antimycobacterial activity” (J Med Chem, 2014)
≈ marks a conversion by molar mass, not a printed value. Calls of active or inactive are those of the source. No cut-off for these calls is given here.

What was measured:
[1] = system: Mycobacterium tuberculosis; experiment: Antimycobacterial activity against Mycobacterium tuberculosis H37Rv after 5 days by standard microdilution method; type: functional; conditions: 120 h
[2] = AUC (0 to infinity) in Wistar rat at 10 mg/kg, po; type: ADME, organism-based; design: time infinity, dose 10 mg/kg, route oral; conditions: plasma
How it was run: (§1)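 Male Wistar rats given a single dose, 2 mg/kg intravenously or 10 mg/kg orally. Plasma concentration followed over time, n = 2 per compound. Parameters taken from the plasma curves: C0 (iv), Cmax (oral), AUC0−∞, elimination half-life, plasma clearance, Vss and oral bioavailability.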

[3] = Solubility of the compound in 0.1 M phosphate buffer at pH 7.4 after 24 hrs by UV and MS analysis; type: physicochemical
Escherichia coli [4] = experiment: Antimicrobial activity against Escherichia coli ARC523 at 100 uM; type: functional, organism-based
How it was run: (§2)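 Nonmycobacterial panel of Candida albicans, Gram-negative and Gram-positive pathogens.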

[5] = Clearance in Wistar rat at 2 mg/kg, iv; type: ADME, organism-based; design: dose 2 mg/kg, route intravenous; conditions: in vivo; how it was run: as §1
[6] = Oral bioavailability in Wistar rat at 10 mg/kg; type: ADME, organism-based; conditions: in vivo; how it was run: as §1
Candida albicans = experiment: Antimicrobial activity against Candida albicans ARC527 at 100 uM; type: functional, organism-based; how it was run: as §2
[7] = Intrinsic clearance in human liver microsomes at 1 uM up to 30 mins by LC-MS/MS analysis; type: ADME; conditions: read-out: CLH
[8] = biological target: Voltage-gated inwardly rectifying potassium channel KCNH2 (Homo sapiens, UniProt Q12809); experiment: Inhibition of human ERG by medium-throughput electrophysiology
Adenosine receptor A1 = biological target: T1, Adenosine receptor A1 (Homo sapiens, UniProt P30542); experiment: Inhibition of adenosine A1 receptor (unknown origin)
T1 sequence (P30542 whole entry): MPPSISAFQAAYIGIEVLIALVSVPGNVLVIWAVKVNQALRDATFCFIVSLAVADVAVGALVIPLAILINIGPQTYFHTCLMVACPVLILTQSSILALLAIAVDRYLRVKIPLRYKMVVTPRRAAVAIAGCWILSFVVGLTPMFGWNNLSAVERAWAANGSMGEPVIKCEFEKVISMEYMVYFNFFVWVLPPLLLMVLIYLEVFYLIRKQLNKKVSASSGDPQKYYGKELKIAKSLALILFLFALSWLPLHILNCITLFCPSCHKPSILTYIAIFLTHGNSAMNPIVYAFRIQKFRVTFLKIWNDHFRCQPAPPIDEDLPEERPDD
How it was run: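 Secondary pharmacology panel of binding, enzyme and functional assays covering 24 molecular targets. Activity recorded as a defined Ki/IC50/EC50.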

[9] = Permeability of the compound from apical to basolateral side in human Caco2 cells; type: ADME, cell-based; conditions: Caco-2, read-out: permeability
[10] = Cytotoxicity against human A549 cells after 72 hrs by resazurin based fluorescence assay; type: cell-based; conditions: read-out: MIC
How it was run: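 Cytotoxicity read as MMIC, the MIC on the A549 cell line.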

[11] = Fraction unbound in human plasma at 20 uM after 18 hrs by equilibrium dialysis method; type: ADME, cell-free
[12] = Elimination half life in Wistar rat at 10 mg/kg, po; type: ADME, organism-based; design: dose 10 mg/kg, route oral; conditions: in vivo, read-out: beta t1/2 (converted); how it was run: as §1
Haemophilus influenzae [13] = experiment: Antimicrobial activity against Haemophilus influenzae ARC446 at 100 uM; type: functional, organism-based; how it was run: as §2
Cytochrome P450 1A2 = biological target: T2, Cytochrome P450 1A2 (Homo sapiens, UniProt P05177); experiment: Inhibition of CYP1A2 (unknown origin); type: ADME
T2 sequence (P05177 whole entry): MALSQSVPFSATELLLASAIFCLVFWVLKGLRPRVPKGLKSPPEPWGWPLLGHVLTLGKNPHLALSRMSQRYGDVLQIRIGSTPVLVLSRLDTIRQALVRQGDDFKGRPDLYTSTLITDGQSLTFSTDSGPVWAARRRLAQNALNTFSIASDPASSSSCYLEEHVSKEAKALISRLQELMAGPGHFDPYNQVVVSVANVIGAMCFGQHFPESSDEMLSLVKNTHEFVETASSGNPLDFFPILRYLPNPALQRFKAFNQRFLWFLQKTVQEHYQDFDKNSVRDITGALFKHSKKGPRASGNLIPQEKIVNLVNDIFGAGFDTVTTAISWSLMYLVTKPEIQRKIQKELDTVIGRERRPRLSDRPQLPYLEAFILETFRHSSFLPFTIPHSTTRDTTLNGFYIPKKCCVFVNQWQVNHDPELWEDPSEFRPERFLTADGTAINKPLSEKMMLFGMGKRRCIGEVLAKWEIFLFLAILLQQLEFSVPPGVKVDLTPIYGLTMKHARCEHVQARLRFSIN
How it was run: (§3)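 CYP inhibition IC50 measured on isoforms CYP3A4, CYP2D6, CYP2C9, CYP2C19 and CYP1A2.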

[14] = Intrinsic clearance in rat cryopreserved hepatocytes assessed per 10^6 cells at 1 uM up to 120 mins by LC-MS/MS analysis; type: ADME, cell-based, Hepatocyte; conditions: read-out: CLH
[15] = Inhibition of Mycobacterium smegmatis recombinant DprE1 using farnesylphosphoryl-beta-D-ribofuranose as substrate assessed as conversion of amplex red to resorufin after 30 mins; design: species or system Mycolicibacterium smegmatis
How it was run: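 Msm DprE1 (thioredoxin-6His fusion of Msm Rv3790) at 75 nM, preincubated 30 min with 10 μM FAD. Buffer: 50 mM glycylglycine pH 8.5, 200 mM potassium glutamate, 0.002% Brij-35, 2% DMSO, 25 °C. Started with 300 μM farnesylphosphoryl-β-D-ribofuranose, 0.01 mg/mL HRP and 50 μM Amplex Red.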

[16] = Permeability of the compound from basolateral to apical side in human Caco2 cells; type: ADME, cell-based; conditions: Caco-2, read-out: permeability
Cytochrome P450 3A4 = Cytochrome P450 3A4 (Homo sapiens, UniProt P08684); experiment: Inhibition of CYP3A4 (unknown origin); type: ADME; how it was run: as §3
Cytochrome P450 2C19 = Cytochrome P450 2C19 (Homo sapiens, UniProt P33261); experiment: Inhibition of CYP2C19 (unknown origin); type: ADME; how it was run: as §3
[17] = system: Mycobacterium tuberculosis; experiment: Antimycobacterial activity against Mycobacterium tuberculosis H37Rv under hypoxic condition after 6 days by resazurin assay; type: functional
Cytochrome P450 2C9 = Cytochrome P450 2C9 (Homo sapiens, UniProt P11712); experiment: Inhibition of CYP2C9 (unknown origin); type: ADME; how it was run: as §3
[18] = Cmax in Wistar rat at 10 mg/kg, po; type: ADME, organism-based; design: dose 10 mg/kg, route oral; conditions: in vivo; how it was run: as §1
Klebsiella pneumoniae = experiment: Antimicrobial activity against Klebsiella pneumoniae ARC1865 at 100 uM; type: functional, organism-based; how it was run: as §2
Streptococcus pneumoniae = experiment: Antimicrobial activity against Streptococcus pneumoniae ARC548 at 100 uM; type: functional, organism-based; how it was run: as §2
Cytochrome P450 2D6 = Cytochrome P450 2D6 (Homo sapiens, UniProt P10635); experiment: Inhibition of CYP2D6 (unknown origin); type: ADME; how it was run: as §3
Staphylococcus aureus = experiment: Antimicrobial activity against Staphylococcus aureus ARC517 at 100 uM; type: functional, organism-based; how it was run: as §2
Escherichia coli [19] = experiment: Antimicrobial activity against Escherichia coli ARC524 at 100 uM; type: functional, organism-based; how it was run: as §2
Pseudomonas aeruginosa [20] = experiment: Antimicrobial activity against Pseudomonas aeruginosa ARC546 at 100 uM; type: functional, organism-based; how it was run: as §2
[21] = system: Mycolicibacterium smegmatis; experiment: Antimicrobial activity against Mycobacterium smegmatis mc2155 at 100 uM; type: functional, organism-based; conditions: str. MC2 155
[22] = Octanol-water partition coefficient, log D of the compound by shake-flask method; type: physicochemical
[23] = AUC (0 to infinity) in Wistar rat at 2 mg/kg, iv; type: ADME, organism-based; design: dose 2 mg/kg, route intravenous, time infinity; conditions: plasma; how it was run: as §1
[24] = system: Mycolicibacterium smegmatis; experiment: Antimicrobial activity against Mycobacterium smegmatis ATCC 607 at 100 uM; type: functional, organism-based
Pseudomonas aeruginosa [25] = experiment: Antimicrobial activity against Pseudomonas aeruginosa ARC545 at 100 uM; type: functional, organism-based; how it was run: as §2
[26] = Volume of distribution at steady state in Wistar rat at 2 mg/kg, iv; type: ADME, organism-based; design: dose 2 mg/kg, route intravenous; conditions: in vivo, read-out: Vdss; how it was run: as §1
Haemophilus influenzae [27] = experiment: Antimicrobial activity against Haemophilus influenzae ARC158 at 100 uM; type: functional, organism-based; how it was run: as §2
[28] = Elimination half life in Wistar rat at 2 mg/kg, iv; type: ADME, organism-based; design: dose 2 mg/kg, route intravenous; conditions: in vivo, read-out: beta t1/2 (converted); how it was run: as §1
[29] = Initial plasma concentration in Wistar rat at 2 mg/kg, iv; type: ADME, organism-based; design: dose 2 mg/kg, route intravenous; how it was run: as §1
[30] = Solubility of the compound in fed-state simulated intestinal fluid at pH 6.5; type: ADME
[31] = Inhibition of Mycobacterium smegmatis DprE1 Y321H mutant using farnesylphosphoryl-beta-D-ribofuranose as substrate assessed as conversion of amplex red to resorufin after 30 mins; design: species or system Mycolicibacterium smegmatis
How it was run: (§4)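 Recombinant M. smegmatis DprE1 (thioredoxin-6His fusion), wild type or Y321H, 75 nM. Enzyme was preincubated 30 min in FAD assay mix: 50 mM glycylglycine pH 8.5, 200 mM potassium glutamate, 10 μM FAD, 0.002% Brij-35, 2% DMSO. Reaction was started with 300 μM farnesylphosphoryl-β-D-ribofuranose, 0.01 mg/mL HRP and 50 μM amplex red at 25 °C.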

[32] = system: Mycolicibacterium smegmatis; experiment: Ratio of IC50 for Mycobacterium smegmatis DprE1 Y321H mutant to IC50 for Mycobacterium smegmatis recombinant wild type DprE1; how it was run: as §4
[33] = system: Mycobacterium tuberculosis; experiment: Antimycobacterial activity against Mycobacterium tuberculosis over expressing DprE1 after 5 days by standard microdilution method; type: functional; conditions: 120 h

Chain of Cytochrome P450 2C9 (P11712 whole entry): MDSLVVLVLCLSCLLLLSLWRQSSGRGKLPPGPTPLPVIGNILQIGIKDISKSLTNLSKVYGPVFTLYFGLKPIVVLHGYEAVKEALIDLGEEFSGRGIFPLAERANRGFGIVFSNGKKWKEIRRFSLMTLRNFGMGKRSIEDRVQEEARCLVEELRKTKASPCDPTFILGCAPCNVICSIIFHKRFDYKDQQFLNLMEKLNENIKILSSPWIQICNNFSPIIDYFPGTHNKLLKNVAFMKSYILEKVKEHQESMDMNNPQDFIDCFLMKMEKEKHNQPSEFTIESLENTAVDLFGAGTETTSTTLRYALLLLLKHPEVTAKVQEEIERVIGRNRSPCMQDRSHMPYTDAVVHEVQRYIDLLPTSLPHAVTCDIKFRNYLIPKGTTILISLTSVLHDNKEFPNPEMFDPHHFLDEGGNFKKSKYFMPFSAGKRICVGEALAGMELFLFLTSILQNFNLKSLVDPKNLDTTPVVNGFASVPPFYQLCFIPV
Chain of Cytochrome P450 2C19 (P33261 whole entry): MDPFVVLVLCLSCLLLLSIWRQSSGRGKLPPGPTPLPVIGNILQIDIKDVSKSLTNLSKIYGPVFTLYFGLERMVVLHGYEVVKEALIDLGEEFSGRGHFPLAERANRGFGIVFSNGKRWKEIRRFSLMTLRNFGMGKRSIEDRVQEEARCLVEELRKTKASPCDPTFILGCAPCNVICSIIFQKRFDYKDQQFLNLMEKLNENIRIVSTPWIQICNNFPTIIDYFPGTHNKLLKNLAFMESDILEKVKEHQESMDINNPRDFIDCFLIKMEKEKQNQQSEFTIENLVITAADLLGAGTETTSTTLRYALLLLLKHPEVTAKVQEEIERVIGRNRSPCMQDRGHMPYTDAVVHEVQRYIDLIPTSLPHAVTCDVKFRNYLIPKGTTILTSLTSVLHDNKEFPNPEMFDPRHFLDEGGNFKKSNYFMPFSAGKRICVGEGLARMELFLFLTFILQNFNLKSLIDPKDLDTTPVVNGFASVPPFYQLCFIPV
Chain of Cytochrome P450 3A4 (P08684 whole entry): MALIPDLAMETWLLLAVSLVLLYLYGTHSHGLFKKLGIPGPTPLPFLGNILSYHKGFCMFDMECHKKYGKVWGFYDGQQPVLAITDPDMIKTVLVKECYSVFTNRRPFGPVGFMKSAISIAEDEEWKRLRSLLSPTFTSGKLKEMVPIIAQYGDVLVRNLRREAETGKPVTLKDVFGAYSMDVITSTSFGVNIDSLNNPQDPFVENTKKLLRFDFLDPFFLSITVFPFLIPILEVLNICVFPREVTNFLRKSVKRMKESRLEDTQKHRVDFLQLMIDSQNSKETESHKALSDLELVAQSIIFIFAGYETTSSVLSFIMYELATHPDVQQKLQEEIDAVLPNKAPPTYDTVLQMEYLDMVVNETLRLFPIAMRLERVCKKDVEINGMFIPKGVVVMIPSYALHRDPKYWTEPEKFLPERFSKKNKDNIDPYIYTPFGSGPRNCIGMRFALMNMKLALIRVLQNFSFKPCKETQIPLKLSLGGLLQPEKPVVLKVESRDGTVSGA
Chain of Cytochrome P450 2D6 (P10635 whole entry): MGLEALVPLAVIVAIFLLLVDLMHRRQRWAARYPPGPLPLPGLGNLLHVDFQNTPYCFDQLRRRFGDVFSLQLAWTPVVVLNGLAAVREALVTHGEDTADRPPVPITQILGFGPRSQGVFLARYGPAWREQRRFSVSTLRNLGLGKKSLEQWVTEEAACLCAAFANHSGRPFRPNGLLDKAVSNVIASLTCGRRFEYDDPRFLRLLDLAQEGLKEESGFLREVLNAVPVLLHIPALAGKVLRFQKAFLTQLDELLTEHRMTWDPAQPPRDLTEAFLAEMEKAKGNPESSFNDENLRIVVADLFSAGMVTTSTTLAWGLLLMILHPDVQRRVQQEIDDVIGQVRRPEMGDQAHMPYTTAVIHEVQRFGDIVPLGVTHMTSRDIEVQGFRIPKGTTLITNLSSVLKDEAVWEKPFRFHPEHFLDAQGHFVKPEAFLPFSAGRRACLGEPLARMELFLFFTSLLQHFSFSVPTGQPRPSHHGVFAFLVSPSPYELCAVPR
Chain of Voltage-gated inwardly rectifying potassium channel KCNH2 (Q12809 whole entry): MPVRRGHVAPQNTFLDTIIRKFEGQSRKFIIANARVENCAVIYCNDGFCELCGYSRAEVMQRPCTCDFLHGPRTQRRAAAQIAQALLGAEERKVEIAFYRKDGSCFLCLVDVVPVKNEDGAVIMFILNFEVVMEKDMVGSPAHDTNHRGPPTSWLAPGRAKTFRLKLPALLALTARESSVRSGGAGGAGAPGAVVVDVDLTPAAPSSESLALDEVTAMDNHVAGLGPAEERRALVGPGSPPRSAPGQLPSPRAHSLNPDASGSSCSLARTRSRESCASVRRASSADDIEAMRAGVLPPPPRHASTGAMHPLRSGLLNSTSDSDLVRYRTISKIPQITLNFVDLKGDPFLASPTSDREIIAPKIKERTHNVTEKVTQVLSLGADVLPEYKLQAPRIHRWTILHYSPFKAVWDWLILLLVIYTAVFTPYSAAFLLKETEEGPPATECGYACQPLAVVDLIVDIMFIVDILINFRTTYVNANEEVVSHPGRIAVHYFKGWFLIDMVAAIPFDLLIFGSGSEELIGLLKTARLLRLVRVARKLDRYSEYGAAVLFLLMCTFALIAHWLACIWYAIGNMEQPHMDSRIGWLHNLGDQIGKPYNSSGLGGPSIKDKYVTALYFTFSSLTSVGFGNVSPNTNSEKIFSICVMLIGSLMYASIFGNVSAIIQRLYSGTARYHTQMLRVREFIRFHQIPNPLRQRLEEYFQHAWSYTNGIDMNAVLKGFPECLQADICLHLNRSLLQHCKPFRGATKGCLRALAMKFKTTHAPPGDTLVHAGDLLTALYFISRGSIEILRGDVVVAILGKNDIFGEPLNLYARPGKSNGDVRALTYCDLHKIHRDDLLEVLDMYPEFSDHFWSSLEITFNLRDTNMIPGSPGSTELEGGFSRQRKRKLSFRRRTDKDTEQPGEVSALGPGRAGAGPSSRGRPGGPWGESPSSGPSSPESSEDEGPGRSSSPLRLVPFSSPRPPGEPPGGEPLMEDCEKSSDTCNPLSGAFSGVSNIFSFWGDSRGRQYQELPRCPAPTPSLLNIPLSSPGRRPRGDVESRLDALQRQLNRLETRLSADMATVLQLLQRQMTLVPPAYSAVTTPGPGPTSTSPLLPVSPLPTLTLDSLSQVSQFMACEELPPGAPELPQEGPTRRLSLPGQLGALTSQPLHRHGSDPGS

Compound: Cn1ncc(C(=O)N2CCC(Nc3cc(=O)n(C)c4ccccc34)CC2)c1Cl
- MIC [1]: 25 µM (≈ 10 µg/mL)
- AUC(0-inf) [2]: 19 µM·h
- solubility at 24 h [3]: 78 µM (≈ 31.2 µg/mL)
- Activity (Escherichia coli [4]): inactive
- clearance [5]: 24.8 mL/min/kg
- bioavailability [6]: 100%
- Activity (Candida albicans): inactive
- microsomal CLint at 1 µM [7]: 14 µL/min/mg
- IC50 [8]: > 33 µM
- IC50 (Adenosine receptor A1): 8 µM
- Papp A→B [9]: 4 ×10⁻⁶ cm/s
- MCC at 72 h [10]: > 100 µM
- fraction unbound at 18 h, 20 µM [11]: 0.03
- half-life [12]: 78 min
- Activity (Haemophilus influenzae [13]): inactive
- INH (Cytochrome P450 1A2): > 30 µM
- hepatocyte CLint at 1 µM [14]: 8 µL/min/1e6 cells
- IC50 [15]: 140 nM
- Papp B→A [16]: 23 ×10⁻⁶ cm/s
- INH (Cytochrome P450 3A4): > 30 µM
- INH (Cytochrome P450 2C19): > 30 µM
- Activity [17]: inactive
- INH (Cytochrome P450 2C9): > 30 µM
- Cmax [18]: 7 µM
- Activity (Klebsiella pneumoniae): inactive
- Activity (Streptococcus pneumoniae): inactive
- INH (Cytochrome P450 2D6): > 30 µM
- Activity (Staphylococcus aureus): inactive
- Activity (Escherichia coli [19]): inactive
- Activity (Pseudomonas aeruginosa [20]): inactive
- Activity [21]: inactive
- logD [22]: 2
- AUC(0-inf) [23]: 3.4 µM·h
- Activity [24]: inactive
- Activity (Pseudomonas aeruginosa [25]): inactive
- Vd [26]: 1.2 L/kg
- Activity (Haemophilus influenzae [27]): inactive
- half-life [28]: 66 min
- C0 [29]: 5.4 µM

Compound: Cc1onc(C(=O)N2CCC(Nc3cc(=O)n(C)c4cc(F)c(F)cc34)CC2)c1C
- MIC [1]: 0.78 µM (≈ 0.325 µg/mL)
- solubility at 24 h [3]: 28 µM (≈ 11.7 µg/mL)
- Activity (Escherichia coli [4]): inactive
- Activity (Candida albicans): inactive
- microsomal CLint at 1 µM [7]: 49 µL/min/mg
- solubility [30]: 91 µM (≈ 37.9 µg/mL)
- IC50 (Adenosine receptor A1): 8 µM
- Papp A→B [9]: 22 ×10⁻⁶ cm/s
- IC50 [31]: 7.02 µM
- MCC at 72 h [10]: > 16 µM
- fraction unbound at 18 h, 20 µM [11]: 0.05
- Activity (Haemophilus influenzae [13]): inactive
- INH (Cytochrome P450 1A2): > 30 µM
- hepatocyte CLint at 1 µM [14]: 17 µL/min/1e6 cells
- IC50 [15]: 38 nM
- Papp B→A [16]: 21 ×10⁻⁶ cm/s
- INH (Cytochrome P450 3A4): > 30 µM
- INH (Cytochrome P450 2C19): > 30 µM
- Activity [17]: inactive
- INH (Cytochrome P450 2C9): > 30 µM
- Activity (Klebsiella pneumoniae): inactive
- Activity (Streptococcus pneumoniae): inactive
- fold change (FC) [32]: 165
- INH (Cytochrome P450 2D6): > 30 µM
- Activity (Staphylococcus aureus): inactive
- Activity (Escherichia coli [19]): inactive
- Activity (Pseudomonas aeruginosa [20]): inactive
- Activity [21]: inactive
- logD [22]: 2.3
- Activity [24]: inactive
- Activity (Pseudomonas aeruginosa [25]): inactive
- MIC [33]: 100 µM (≈ 41.6 µg/mL)
- Activity (Haemophilus influenzae [27]): inactive
